Screens from PubChem.
MrgX1 antagonist: human MrgX1 receptor antagonism, primary screen; B-score at 10 µM; MRGX1-HEK293 calcium flux, Fluo-4, BAM8-22 antagonism; active compounds read low; hit rate 1.3% among 310,000;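 active means calcium-response B-score plate-corrected more than 3 library SD below zero, starting fluorescence within 5 deviations, no agonist response on first addition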;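 further: peak minus trough fluorescence over baseline after final BAM8-22 challenge near maximal dose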
Target sequence (Q96LB2 whole entry, looked up): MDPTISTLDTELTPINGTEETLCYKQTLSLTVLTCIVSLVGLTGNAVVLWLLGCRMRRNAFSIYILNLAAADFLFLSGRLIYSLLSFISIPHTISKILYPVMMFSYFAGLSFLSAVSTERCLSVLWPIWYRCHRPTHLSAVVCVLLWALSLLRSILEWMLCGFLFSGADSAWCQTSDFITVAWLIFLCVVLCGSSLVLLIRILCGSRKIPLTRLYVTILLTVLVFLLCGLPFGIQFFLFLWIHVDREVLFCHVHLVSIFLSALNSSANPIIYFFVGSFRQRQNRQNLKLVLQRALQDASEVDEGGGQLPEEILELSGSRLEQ
RGS4 act: potentiators or activators of RGS4; HEK293 M3R/inducible RGS4, carbachol calcium flux Fluo4; active compounds read low; AID 463111; B-score at 10 µM; hit rate 0.92% among 310,000;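 active means B-score of the integrated calcium signal more than 4 SD below the library mean, with starting fluorescence not abnormally high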;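 further: negative B-score means reduced calcium response which marks RGS4 activation or potentiation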
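Also added: carbachol at ECmax as muscarinic agonist stimulus; Assay system: HEK293 cells with stable M3R and inducible RGS4; Timing: overnight RGS4 induction, 30 min dye load 37 °C, 20 min compound RT; Measured by: Fluo4-AM (2 µM) calcium-flux fluorescence, kinetic read.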
MrgX1 ag: activates human MrgX1 receptor signaling. hit rate 0.44% among 310,000. MrgX1-HEK293 cells, Fluo-4 calcium fluorescence, agonist mode; active compounds read high. AID 588627. Q96LB2. B-score at 10 µM;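 active means calcium response B-score plate-corrected fluorescence ratio at least 3 library SD, with starting fluorescence B-score inside 5 SD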
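Test system: HEK293 cells stably expressing human MrgX1 receptor; amount: 15,000 cells per well; doses: compound delivered in addition one of three; times: overnight plating before 1 h dye loading; detection: Fluo-4 NW calcium-flux fluorescence, kinetic read; read-out basis: B-scored fluorescence response ratio; controls: positive and negative controls per plate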
RGS4 block: inhibitors of human RGS4 | P49798 | HEK293 M3R/RGS4 inducible, Fluo-4 calcium flux; active compounds read high; triggered by carbachol at its EC20 | B-score at 10 µM | hit rate 0.45% among 310,000;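 active means B-score, a plate-corrected calcium signal, over three deviations above library mean, with baseline fluorescence within five deviations of library mean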;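 further: RGS4 expression induced by doxycycline in cells with stable M3 receptor; B-score is computed from the integrated fluorescence ratio over baseline after carbachol; higher B-score means a larger calcium signal and so more RGS4 inhibition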
Target sequence (P49798 whole entry, looked up): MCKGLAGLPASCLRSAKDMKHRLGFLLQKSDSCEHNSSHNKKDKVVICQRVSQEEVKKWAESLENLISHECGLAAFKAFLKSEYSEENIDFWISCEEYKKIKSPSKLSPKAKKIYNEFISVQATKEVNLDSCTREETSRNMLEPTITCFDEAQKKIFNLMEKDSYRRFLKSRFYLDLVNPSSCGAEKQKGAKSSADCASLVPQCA
MrgX1 allo act: human MrgX1 positive allosteric modulation, primary screen. Q96LB2. B-score at 10 µM. hit rate 0.63% among 310,000. MrgX1-HEK293, Fluo-4 calcium flux, FDSS; active compounds read high;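 active means plate-corrected calcium response at least 3 library SD above typical, normal starting fluorescence, not activating the receptor alone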;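 further: compound read alongside a low EC10 to EC30 dose of BAM8-22 agonist; peak minus trough fluorescence over baseline measured at the second addition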
RGS4 act valid: RGS4 activation, validation assay; shares compounds with RGS4 act; HEK293 M3R/RGS4 inducible, carbachol calcium flux Fluo4; inhibition, % at 10 µM; hit rate 89% among 1,100; AID 602282;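 active means inhibition above 3 SD of the buffer control wells, cut at about 41% in these data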;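 further: signal is the integrated peak-minus-minimum Fluo4 fluorescence over baseline ratio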
M3R Ca counter: RGS4 activator counter-screen hit in non-induced cells; shares compounds with RGS4 act; HEK293 M3R non-induced RGS4, Fluo4 calcium flux; after carbachol challenge at its EC90; inhibition, % at 10 µM; hit rate 82% among 1,100;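 active means inhibition exceeding 3 SD of buffer-only control wells, cut at about 26% in these data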;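 further: percent drop in integrated peak-minus-baseline over baseline Fluo4 ratio after carbachol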
Numbers without * were called inactive; i = inactive; x = no result shown. Sampled rows, rich in hits. Any-hit rate of the full collection: about 3.5%.

SMILES	MrgX1 antagonist	RGS4 act	MrgX1 ag	RGS4 block	MrgX1 allo act	RGS4 act valid	M3R Ca counter
COc1ccc(NC(=O)C2CC(=O)N(CCc3ccc(F)cc3)C2)c(OC)c1 (configuration not stated)	i	i	i	i	i	x	x
OCCNCc1c(OCc2ccc(Cl)cc2)ccc2ccccc12	i	i	i	i	i	x	x
CC(Oc1ccccc1)C(=O)NC1CCN(Cc2ccccc2)CC1 (configuration not stated)	i	-8.3*	i	i	i	80*	53*
CCC(C)[C@H](NS(=O)(=O)c1ccc(C)cc1)C(=O)N1CCC(C(=O)N[C@@H](Cc2ccccc2)C(=O)O)CC1 (some centres not stated)	i	i	i	i	i	x	x
Cn1c(-c2ccc3c(c2)OCO3)cnc1NCc1cccc(Cl)c1	i	-8.9*	i	i	i	86*	44*
CN(C)c1ccc([C@@H]2[C@@H]([N+](=O)[O-])[C@H]3C=Cc4ccccc4N3[C@H]2C(=O)c2ccc(Cl)cc2)cc1	i	x	i	x	i	x	x
CC(=O)N1c2ccccc2C(C)CC12CCCCC2 (configuration not stated)	i	-7.8*	i	i	i	86*	37*
CC(C)NC(=O)c1cnc(Sc2ncc(C(F)(F)F)cc2Cl)n1C	i	-7.6*	i	i	i	x	x
CCCCCCNS(=O)(=O)c1ccc(Cl)s1	i	-10*	i	i	i	43*	84*
Cc1cc(C)n2nc(SCc3nnc(SCCCCl)o3)nc2n1	i	-7.7*	i	i	i	78*	35*
COc1ccccc1N1CCN(CC(=O)Nc2c(C)n(C)n(-c3ccccc3)c2=O)CC1	i	i	i	i	i	x	x
COc1ccc(Nc2nc(NCC3CCCO3)c3ccccc3n2)c(OC)c1 (configuration not stated)	i	-7.7*	i	i	i	38*	84*
O=C(CSc1ncc(-c2ccccc2)n1C1CCCC1)N1CCc2ccccc21	i	-7.7*	i	i	i	54*	84*
Cc1ccc(Cl)cc1N1CCN(C(=S)NCCc2ccccc2)CC1	i	-12*	i	i	i	94*	67*
CCC1Oc2ccccc2C(=O)N(CC(=O)c2ccc3c(c2)OCCO3)C1=O (configuration not stated)	i	-8.1*	i	i	i	72*	84*
CCCCC[n+]1cccc2c3ccccc3ccc21	i	i	i	i	i	x	x
CCOC(=O)C1(CCCc2ccccc2)CCN(Cc2nccn2CC)CC1	i	-11*	i	i	i	92*	84*
CCC(C)[C@H](NC(=O)NC1CCCc2ccccc21)C(=O)OC (some centres not stated)	i	-8.3*	i	i	i	0	0
CC(=O)c1cccc(NS(C)(=O)=O)c1	i	i	i	i	i	x	x
O=C(NCCSCc1ccccc1)c1ccc(C2SCC(=O)N2Cc2ccccc2)cc1 (configuration not stated)	i	-11*	i	i	i	88*	42*
C/C(O)=c1/ccc2cccc3nc(C)nc1c23	i	-8.3*	i	i	i	74*	69*
O=C(CC(=O)c1ccccc1)Nc1ccccn1	i	i	i	i	i	x	x
Clc1ccc(OCCCCCN2CCCC2)c(Br)c1	i	-8*	i	i	i	89*	84*
Cc1ccc(/C=C/C(O)=C2/C(=O)N(C)C3(C)CC2c2ccccc2O3)cc1 (configuration not stated)	i	-8*	i	i	i	73*	84*
Nc1ccc(-c2nc3ccccc3[nH]2)cc1	i	i	i	i	i	x	x
SMILES	MrgX1 antagonist	RGS4 act	MrgX1 ag	RGS4 block	MrgX1 allo act	RGS4 act valid	M3R Ca counter
CN1CCN(C(=O)N2c3ccccc3C=Cc3ccccc32)CC1	i	-9.7*	i	i	i	94*	69*
CC(C)CCNC(=O)CCCCn1c(=O)[nH]c2ccsc2c1=O	i	i	i	i	i	x	x
COc1ccc(-c2cc(C(=O)Nc3ccc(F)cc3F)no2)cc1	i	i	i	i	i	x	x
Cc1ccc(C(=O)Nc2ccc(CN3CCCCC3)cc2)c(C)c1	i	-8.5*	i	i	i	55*	84*
O=C(C[n+]1cc(-c2ccccc2)n2c1CCC2)N1c2ccccc2Sc2ccccc21	i	i	i	i	i	x	x
COc1ccc(S(=O)(=O)Nc2cccc(F)c2)cc1C	i	i	i	i	i	x	x
COc1ccc(-n2c(SCC(=O)NCC3CCCO3)nc3c([nH]c4ccccc43)c2=O)cc1 (configuration not stated)	i	i	i	i	i	x	x
COC(=O)C1=C(C)N(CCc2cc(OC)c(OC)c(OC)c2)C(=O)N[C@H]1c1ccccc1	i	i	i	i	i	x	x
Cc1ccc(OCCCC(=O)NC(C)c2ccccc2)cc1 (configuration not stated)	i	i	i	i	i	x	x
COc1ccc(-c2csc(NC(=O)CSc3nc(C)cs3)n2)cc1	i	i	i	i	i	x	x
Cc1cc(SCC(=O)c2ccc(O)c(O)c2)n2nc(C)c(-c3ccccc3)c2n1	i	i	i	i	i	x	x
Cc1ccc2nc(Cl)c3cc(C(=O)NCCCN4CCCC4)sc3c2c1	i	-7.6*	i	i	i	65*	40*
CC(=O)CCC(=O)N1CCCC(N2CCN(c3cccc(Cl)c3)CC2)C1 (configuration not stated)	i	i	i	i	i	x	x
COC(=O)CC1C(=O)NCCN1C(=O)CSc1nnnn1-c1ccc(Cl)cc1 (configuration not stated)	i	i	i	i	i	x	x
CN(Cc1nc(-c2ccc(Cl)cc2)no1)C(=O)CCN1C(=O)[C@H]2CC=CC[C@H]2C1=O	i	i	i	i	i	x	x
CCN(CC)CCNC(=O)c1ccc(NC(=O)c2cccc(S(=O)(=O)N3c4ccccc4CC3C)c2)cc1 (configuration not stated)	i	-8.4*	i	i	i	x	x
COC(=O)c1ccc(CN2CCC(Oc3ccc(C(=O)N4CCCCC4)cc3)CC2)cc1	i	-9.9*	i	i	i	92*	80*
CCC(=O)N1CCc2cc(OC)c(OC)cc2C1COc1ccc(F)cc1 (configuration not stated)	i	i	i	i	i	x	x
CCOC(=O)Cc1csc(SCC(=O)NC2CCCC(C)C2C)n1 (configuration not stated)	i	i	i	i	i	x	x
CC1(C)CC(=O)C=C(NCc2cccc(C(F)(F)F)c2)C1	i	-8.7*	i	i	i	0	0
CCN(CC)CCCOC(=O)C1(c2ccccc2)CCCC1	i	-11*	i	i	i	95*	93*
